ChEMBL document CHEMBL5724801, “EUbOPEN Chemogenomics Library - Multiplex” (2024)
Values joined by “and” are separate entries in the source; they are usually repeats but may differ in a detail not shown here. Equal entries are not always repeated.

Legend:
HEK-293T = test: Multiplex assay against HEK293T; assay type: toxicity, cell-based; settings: human
Method in brief: (§1)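 Live cells carried four stains from seeding: Hoechst33342, BioTracker Green Microtubule Cytoskeleton Dye, MitoTracker Red and Annexin V Alexa Fluor 680. They were imaged on a CQ1 microscope at 37°C and 5% CO2 after compound addition. Using CellPathfinder machine-learning gating, cells were split into Hoechst high-intensity objects or normal cells, normal cells into healthy, pyknosed or fragmented nuclei, and pyknosed cells into mitotic or apoptotic; tubulin, mitochondrial-mass and membrane-permeability phenotypes are per cents of healthy-nucleus cells.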

Fibroblast = test: Multiplex assay against human fibroblast; assay type: toxicity, cell-based; method in brief: as §1
[1] = 24 h, 10 µM, compound concentration 10 uM
[2] = 48 h, 1 µM, compound concentration 1 uM
[3] = 48 h, 10 µM, compound concentration 10 uM
[4] = 12 h, 1 µM, compound concentration 1 uM
[5] = 12 h, 10 µM, compound concentration 10 uM
[6] = 24 h, 1 µM, compound concentration 1 uM

For COc1cc(Nc2ncc3c(n2)-c2ccc(Cl)cc2C(c2c(F)cccc2OC)=NC3)ccc1C(=O)O [ALISERTIB], the “Population Fragmented Nuclei (%)” value (HEK-293T; [1]) was 8% and 12%, the “Population Healthy Nuclei (%)” value (HEK-293T; [1]) was 74% and 55% and the “Population Membrane Permeable-Phenotype (%)” value (HEK-293T; [1]) was 0% and 1%. For the same molecule, the “Population Mitochondria Different-Phenotype (%)” value (HEK-293T; [1]) was 75% and 86%, the “Population Mitotic Cells (%)” value (HEK-293T; [1]) was 45% and 43% and the “Population Normal (%)” value (HEK-293T; [1]) was 93% and 65%. For the same molecule, the “Population Pyknosed Nuclei (%)” value (HEK-293T; [1]) was 16% and 31%, the “Population Tubulin-Different-Phenotype (%)” value (HEK-293T; [1]) was 64% and 50% and the “Population Apoptotic (%)” value (HEK-293T; [2]) was 31% and 57%. The “Population Fragmented Nuclei (%)” value (HEK-293T; [2]) was 14% and 16%, the “Population Healthy Nuclei (%)” value (HEK-293T; [2]) was 79% and 77% and the “Population Membrane Permeable-Phenotype (%)” value (HEK-293T; [2]) was 0%. For the same molecule, the “Population Mitochondria Different-Phenotype (%)” value (HEK-293T; [2]) was 14% and 27%, the “Population Mitotic Cells (%)” value (HEK-293T; [2]) was 68% and 42% and the “Population Normal (%)” value (HEK-293T; [2]) was 96% and 84%. The “Population Pyknosed Nuclei (%)” value (HEK-293T; [2]) was 5%, the “Population Tubulin-Different-Phenotype (%)” value (HEK-293T; [2]) was 17% and 24% and the “Population Apoptotic (%)” value (HEK-293T; [3]) was 48% and 82%. The “Population Fragmented Nuclei (%)” value (HEK-293T; [3]) was 13% and 19%, the “Population Healthy Nuclei (%)” value (HEK-293T; [3]) was 78% and 61% and the “Population Membrane Permeable-Phenotype (%)” value (HEK-293T; [3]) was 0% and 4%. The “Population Mitochondria Different-Phenotype (%)” value (HEK-293T; [3]) was 57% and 73%, the “Population Normal (%)” value (HEK-293T; [3]) was 94% and 67% and the “Population Pyknosed Nuclei (%)” value (HEK-293T; [3]) was 7% and 19%. The “Population Tubulin-Different-Phenotype (%)” value (HEK-293T; [3]) was 42% and 38%, the “Population Apoptotic (%)” value (Fibroblast; [4]) was 39% and 42% and the “Population Fragmented Nuclei (%)” value (Fibroblast; [4]) was 11% and 18%. The “Population Healthy Nuclei (%)” value (Fibroblast; [4]) was 66% and 47%, the “Population Hoechst High Intensity Objects (%)” value (Fibroblast; [4]) was 1% and 8% and the “Population Membrane Permeable-Phenotype (%)” value (Fibroblast; [4]) was 2% and 7%. The “Population Mitochondria Different-Phenotype (%)” value (Fibroblast; [4]) was 4% and 7%, the “Population Mitotic Cells (%)” value (Fibroblast; [4]) was 60% and 57% and the “Population Normal (%)” value (Fibroblast; [4]) was 98% and 91%. The “Population Pyknosed Nuclei (%)” value (Fibroblast; [4]) was 21% and 33%, the “Population Tubulin-Different-Phenotype (%)” value (Fibroblast; [4]) was 23% and 41% and the “Population Apoptotic (%)” value (Fibroblast; [5]) was 56% and 48%. The “Population Fragmented Nuclei (%)” value (Fibroblast; [5]) was 28% and 35%, the “Population Healthy Nuclei (%)” value (Fibroblast; [5]) was 47% and 30% and the “Population Hoechst High Intensity Objects (%)” value (Fibroblast; [5]) was 13% and 8%. For the same molecule, the “Population Membrane Permeable-Phenotype (%)” value (Fibroblast; [5]) was 1% and 4%, the “Population Mitochondria Different-Phenotype (%)” value (Fibroblast; [5]) was 22% and 16% and the “Population Mitotic Cells (%)” value (Fibroblast; [5]) was 43% and 51%. For the same molecule, the “Population Normal (%)” value (Fibroblast; [5]) was 86% and 91%, the “Population Pyknosed Nuclei (%)” value (Fibroblast; [5]) was 24% and 33% and the “Population Tubulin-Different-Phenotype (%)” value (Fibroblast; [5]) was 69% and 64%. The “Total Cell Count” value (Fibroblast; [5]) was 209 and 89, the “Population Apoptotic (%)” value (Fibroblast; [6]) was 36% and 48% and the “Population Fragmented Nuclei (%)” value (Fibroblast; [6]) was 12% and 26%. The “Population Healthy Nuclei (%)” value (Fibroblast; [6]) was 69% and 47%, the “Population Hoechst High Intensity Objects (%)” value (Fibroblast; [6]) was 2% and 4% and the “Population Membrane Permeable-Phenotype (%)” value (Fibroblast; [6]) was 2% and 4%. For the same molecule, the “Population Mitochondria Different-Phenotype (%)” value (Fibroblast; [6]) was 6%, the “Population Mitotic Cells (%)” value (Fibroblast; [6]) was 63% and 51% and the “Population Normal (%)” value (Fibroblast; [6]) was 97% and 95%. The “Population Pyknosed Nuclei (%)” value (Fibroblast; [6]) was 18% and 26%, the “Population Tubulin-Different-Phenotype (%)” value (Fibroblast; [6]) was 28% and 47% and the “Total Cell Count” value (Fibroblast; [6]) was 123. The “Population Apoptotic (%)” value (Fibroblast; [1]) was 64% and 56%, the “Population Fragmented Nuclei (%)” value (Fibroblast; [1]) was 29% and 45% and the “Population Healthy Nuclei (%)” value (Fibroblast; [1]) was 44% and 36%. The “Population Hoechst High Intensity Objects (%)” value (Fibroblast; [1]) was 13% and 5%, the “Population Membrane Permeable-Phenotype (%)” value (Fibroblast; [1]) was 1% and 0% and the “Population Mitochondria Different-Phenotype (%)” value (Fibroblast; [1]) was 24% and 9%. The “Population Mitotic Cells (%)” value (Fibroblast; [1]) was 35% and 43%, the “Population Normal (%)” value (Fibroblast; [1]) was 86% and 94% and the “Population Pyknosed Nuclei (%)” value (Fibroblast; [1]) was 25% and 18%. The “Population Tubulin-Different-Phenotype (%)” value (Fibroblast; [1]) was 68% and 71%, the “Total Cell Count” value (Fibroblast; [1]) was 191 and 93 and the “Population Apoptotic (%)” value (Fibroblast; [2]) was 57% and 38%. The “Population Fragmented Nuclei (%)” value (Fibroblast; [2]) was 15% and 33%, the “Population Healthy Nuclei (%)” value (Fibroblast; [2]) was 65% and 42% and the “Population Hoechst High Intensity Objects (%)” value (Fibroblast; [2]) was 5%. The “Population Membrane Permeable-Phenotype (%)” value (Fibroblast; [2]) was 4% and 7%, the “Population Mitochondria Different-Phenotype (%)” value (Fibroblast; [2]) was 5% and the “Population Mitotic Cells (%)” value (Fibroblast; [2]) was 42% and 61%. The “Population Normal (%)” value (Fibroblast; [2]) was 94%, the “Population Pyknosed Nuclei (%)” value (Fibroblast; [2]) was 19% and 24% and the “Population Tubulin-Different-Phenotype (%)” value (Fibroblast; [2]) was 32% and 54%. For the same molecule, the “Total Cell Count” value (Fibroblast; [2]) was 115, the “Population Apoptotic (%)” value (Fibroblast; [3]) was 84% and 66% and the “Population Fragmented Nuclei (%)” value (Fibroblast; [3]) was 38% and 37%. The “Population Healthy Nuclei (%)” value (Fibroblast; [3]) was 35% and 51%, the “Population Hoechst High Intensity Objects (%)” value (Fibroblast; [3]) was 23% and 8% and the “Population Membrane Permeable-Phenotype (%)” value (Fibroblast; [3]) was 5% and 2%. The “Population Mitochondria Different-Phenotype (%)” value (Fibroblast; [3]) was 37% and 15%, the “Population Mitotic Cells (%)” value (Fibroblast; [3]) was 15% and 33% and the “Population Normal (%)” value (Fibroblast; [3]) was 76% and 91%. For the same molecule, the “Population Pyknosed Nuclei (%)” value (Fibroblast; [3]) was 26% and 11%, the “Population Tubulin-Different-Phenotype (%)” value (Fibroblast; [3]) was 80% and 65% and the “Total Cell Count” value (Fibroblast; [3]) was 188 and 85.
